# Results from different studies.
# Each line is one published result; the experiments were not run side by side.
# Target: Inhibitor of nuclear factor kappa-B kinase subunit alpha (CHUK, Homo sapiens, UniProt O15111)
# One construct used (O15111 1-745): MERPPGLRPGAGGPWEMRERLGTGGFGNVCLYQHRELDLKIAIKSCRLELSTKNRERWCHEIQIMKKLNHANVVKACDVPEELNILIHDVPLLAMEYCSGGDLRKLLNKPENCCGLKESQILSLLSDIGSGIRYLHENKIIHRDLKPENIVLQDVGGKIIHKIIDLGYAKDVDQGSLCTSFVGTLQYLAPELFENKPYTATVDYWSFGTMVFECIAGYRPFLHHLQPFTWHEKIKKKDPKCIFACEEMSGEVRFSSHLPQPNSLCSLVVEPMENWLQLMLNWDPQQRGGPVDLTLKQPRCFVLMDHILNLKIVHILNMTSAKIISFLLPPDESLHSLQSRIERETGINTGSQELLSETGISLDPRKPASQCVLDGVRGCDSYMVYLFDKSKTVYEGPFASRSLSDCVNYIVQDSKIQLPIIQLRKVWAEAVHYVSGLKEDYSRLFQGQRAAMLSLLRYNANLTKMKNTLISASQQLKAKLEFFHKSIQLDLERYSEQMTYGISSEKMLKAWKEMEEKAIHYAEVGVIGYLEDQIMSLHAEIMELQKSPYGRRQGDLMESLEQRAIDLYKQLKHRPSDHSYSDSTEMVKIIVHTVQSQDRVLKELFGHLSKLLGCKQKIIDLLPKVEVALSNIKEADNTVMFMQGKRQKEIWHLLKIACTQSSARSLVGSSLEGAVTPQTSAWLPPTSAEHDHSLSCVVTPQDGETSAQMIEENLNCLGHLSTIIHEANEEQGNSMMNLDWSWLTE
SMILES,observed,method,concentration,remaining binding [%]
O=C(c1ccc(Nc2ncc(Cl)c(-c3cc4ccccc4s3)n2)cc1)N1CCC(N2CCCC2)CC1,binding,competition with immobilised ligand,1 µM,0.8
O=C(Nc1c[nH]nc1C(=O)NC1CCNCC1)c1cc(F)cc(F)c1,binding,competition with immobilised ligand,1 µM,100
N#Cc1ccccc1CSc1nnc2c(n1)[nH]c1ccccc12,binding,competition with immobilised ligand,10 µM,100
CCC(=O)N[C@H]1CC[C@@H](C(=O)N(C)c2ccc(-c3nc4ccccc4o3)cc2)C1,cell-free assay,competition with immobilised ligand,1 µM,100
C[C@@H](c1ccc(-n2cnc3c(N)ncnc32)cc1)N1CCc2nn(C)c(Cc3ccccc3)c2C1=O,binding,competition with immobilised ligand,0.1 µM,80
CN(CCCC(F)(F)F)c1nccc(-c2cnn3ncccc23)n1,binding,,1 µM,99
C[C@@H]1CN(c2ccc3ncc(-c4ccc5[nH]nc(C6CC6)c5c4)n3n2)C[C@H](C)O1,binding,competition with immobilised ligand,0.5 µM,85
O=C(NCCCN1CCOCC1)c1ccc(Nc2ncc(Cl)c(-c3ccc(Cl)s3)n2)cc1,binding,competition with immobilised ligand,1 µM,51
N[C@@H]1CCN(c2nccc(-c3cnn4ncccc34)n2)C1,binding,,1 µM,100
COc1cnc(Nc2cccc(S(N)(=O)=O)c2)nc1N1CCN(c2ccccc2)C(=O)C1,binding,competition with immobilised ligand,1 µM,91
CC1CCCN1c1nccc(-c2cnn3ncccc23)n1 (stereo not shown),binding,,1 µM,86
Cn1cc(Cl)c2c(Oc3c(F)cc(Nc4cc(Cl)nc(N)n4)cc3F)ccnc21,cell-free assay,competition with immobilised ligand,0.1 µM,85
O=C(c1ccc(Nc2nccc(-c3cc4ccccc4s3)n2)cc1)N1CCC(N2CCCC2)CC1,binding,competition with immobilised ligand,1 µM,0.2
C[C@H]1CCN(c2nccc(-c3cnn4ncccc34)n2)C1,binding,,1 µM,62
Cc1nccc(COC(=O)N2C[C@@H]3[C@@H](CNC(=O)c4ccc5[nH]nnc5c4)[C@@H]3C2)n1,cell-free assay,competition with immobilised ligand,1 µM,100
CN(C)c1ncc(F)c(-c2cnn3ncccc23)n1,binding,,1 µM,70
FC(F)(F)Oc1cccc(-c2cnc3ccc(-c4ccncc4)nn23)c1,cell-free assay,competition with immobilised ligand,5 µM,39
C[C@@]1(Cc2ccc(C#N)cc2)C(=O)N(c2cc(Cl)cc(Cl)c2)c2ncc(C(=O)NC3(c4nc(C5CCC5)no4)CC3)n21,cell-free assay,competition with immobilised ligand,1 µM,100
CN(C)c1nccc(-c2cnn3ncccc23)n1,binding,,1 µM,81
O=C(Nc1cnc(Oc2ccc(F)cc2)nc1)N1CCc2ncccc2[C@@H]1c1ccc(F)cc1,cell-free assay,competition with immobilised ligand,1 µM,100
Cc1cnn2ncc(-c3ccnc(N(C)C)n3)c2c1,binding,,1 µM,69
O=C(NS(=O)(=O)c1ccc(NCC2CCOCC2)c([N+](=O)[O-])c1)c1ccc(N2CCN(Cc3ccc(C(F)(F)F)cc3-c3ccc(Cl)cc3)CC2)cc1Oc1cnc2[nH]ccc2c1,cell-free assay,competition with immobilised ligand,1 µM,81
Nc1ncc2c(n1)-c1c([nH]c3ccc(C#CC4CC4)cc13)CCCC2,binding,competition with immobilised ligand,1 µM,98
Nc1c(C(=O)NCc2ccc(C(=O)NCCCC3CCCCC3)cc2)cnn1-c1ccccc1,cell-free assay,competition with immobilised ligand,0.1 µM,100
COc1ncc2cc3ccccc3nc2c1C#N,cell-free assay,competition with immobilised ligand,5 µM,98
